# Test results taken from ChEMBL document CHEMBL3091284, “Hygrocins C-G, cytotoxic naphthoquinone ansamycins from gdmAI-disrupted Streptomyces sp. LZ35” (J Nat Prod, 2013).
# Activity calls are given as the source filed them. The calls are words filed in the database; no cut-off is given here.
# Legend:
# Format in all cases: functional, cell-based
# PC-3 [1] = assay: Cytotoxicity against human PC3 cells by MTT assay
# How it was run: (§1)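 MTT viability/proliferation assay on human cancer lines (breast MDA-MB-431, prostate PC3, alveolar basal epithelial A549, colorectal SW620, hepatocellular HepG2). Compounds tested up to a maximum of 10 μM, with activity judged relative to control and IC50 derived. Cisplatin at 5 μg/mL served as positive control.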
# [2] = Cytotoxicity against human MDA-MB-431 cells by MTT assay; how it was run: as §1
# SW-620 = assay: Cytotoxicity against human SW620 cells assessed as growth inhibition up to 10 uM by MTT assay; how it was run: as §1
# A549 = assay: Cytotoxicity against human A549 cells assessed as growth inhibition up to 10 uM by MTT assay; how it was run: as §1
# Homo sapiens = species: Homo sapiens; assay: Cytotoxicity against human MDA-MB-431 cells assessed as growth inhibition up to 10 uM by MTT assay; how it was run: as §1
# HepG2 = assay: Cytotoxicity against human HepG2 cells assessed as growth inhibition up to 10 uM by MTT assay; how it was run: as §1
# PC-3 [3] = assay: Cytotoxicity against human PC3 cells assessed as growth inhibition up to 10 uM by MTT assay; how it was run: as §1
Structure (SMILES),IC50 (PC-3 [1]) [µM],IC50 [2] [µM],growth inhibition (GI) (SW-620),growth inhibition (GI) (A549),growth inhibition (GI) (Homo sapiens),growth inhibition (GI) (HepG2),growth inhibition (GI) (PC-3 [3])
CC[C@@H]1/C=C/[C@H](O)[C@H](C)OC(=O)/C(C)=C\[C@@H]2C(=O)NC3=CC(=O)c4c(cc(C)c(O)c4C(=O)CC1)[C@@]32O,5,3,,,,,
CC[C@@H]1/C=C/[C@H](C(C)O)OC(=O)/C(C)=C\[C@H]2C(=O)NC3=CC(=O)c4c(cc(C)c(O)c4C(=O)CC1)[C@@]32O (stereo partly specified),4.5,3.3,,,,,
CC[C@@H]1/C=C/[C@H](O)[C@H](C)OC(=O)/C(C)=C\[C@H]2C(=O)NC3=CC(=O)c4c(cc(C)c(O)c4C(=O)CC1)[C@@]32O,1.9,0.5,,,,,
CCC1/C=C/[C@H](C(C)O)OC(=O)[C@@]2(C)C=CC(=O)NC3=C2C(=O)c2c(cc(C)c(O)c2C(=O)CC1)C3=O (stereo partly specified),,,inactive,inactive,inactive,inactive,inactive
CC[C@@H]1/C=C/[C@H](O)[C@H](C)OC(=O)/C(C)=C/[C@@H]2C(=O)NC3=CC(=O)c4c(cc(C)c(O)c4C(=O)CC1)[C@@]32O,,,inactive,inactive,inactive,inactive,inactive
CCC1/C=C/[C@H](O)[C@H](C)OC(=O)[C@@]2(C)C=CC(=O)NC3=C2C(=O)c2c(cc(C)c(O)c2C(=O)CC1)C3=O (stereo partly specified),,,inactive,inactive,inactive,inactive,inactive
